In the library only some 4.6% were active in any assay of this set; here they are far more common.
CHO parental Ca: counter-screen for OX1R antagonists: effect in parental CHO cells | parental CHO-K1, ATP-induced calcium, Fluo-8 fluorescence | inhibition, % at 5.6 µM | hit rate 0.63% among 330,000;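 active means inhibition above that plate's mean sample inhibition plus 3 SD, cut at about 26% in these data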;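 further: 0% = ATP-challenged DMSO wells and 100% = DMSO wells without ATP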
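Assay system – parental CHO cells · Reagent – ATP stimulus · Detection – intracellular calcium via Fluo-8 no-wash fluorescent dye · Evaluation – percent inhibition of ATP-evoked calcium rise, normalized to controls · Controls – ATP wells versus no-ATP DMSO wells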
GPR7 antagonist: human neuropeptides B/W receptor 1 antagonism. GPR7-expressing cells, fluorescence antagonist assay. hit rate 1.1% among 290,000. inhibition, % at 4.4 µM. P48145; in the data active means inhibition above about 16%, passing the limit was not always enough;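 further: cells stimulated with the agonist NPW; 0% = agonist with vehicle and 100% = vehicle without agonist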
Target sequence (P48145 whole entry, looked up): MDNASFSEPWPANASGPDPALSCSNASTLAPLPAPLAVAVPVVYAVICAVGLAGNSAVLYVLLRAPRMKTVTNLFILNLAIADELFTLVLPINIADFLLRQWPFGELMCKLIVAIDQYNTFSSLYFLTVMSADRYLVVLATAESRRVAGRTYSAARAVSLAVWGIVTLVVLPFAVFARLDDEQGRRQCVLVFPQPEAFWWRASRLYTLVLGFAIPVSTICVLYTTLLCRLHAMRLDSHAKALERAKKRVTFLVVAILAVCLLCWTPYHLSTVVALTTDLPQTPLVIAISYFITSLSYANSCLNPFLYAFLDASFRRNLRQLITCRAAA
OX1R antag-1: blocks the human orexin 1 receptor | O43613 | CHO/OX1R cells, Fluo-8 calcium fluorescence, orexin A | inhibition, % at 5 µM | hit rate 0.43% among 330,000;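 active means inhibition above its plate's threshold, mean inhibition of all tested compounds on the plate plus 3 SD, cut at about 37% in these data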;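 further: 0% = orexin A challenge wells and 100% = SB-334867-A antagonist wells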
TAAR1 agonist: agonists of human TAAR1. hit rate 0.99% among 360,000. CHO RD-HGA16 TAAR1, Fluo-8 calcium fluorescence; vehicle wells 0%, saturating PEA agonist 100%. activation, % at 3 µM. AID 624467. Q96RJ0;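 active means activation above the mean activation of all test compounds in the run plus 3 SD, cut at about 38% in these data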
Target sequence (Q96RJ0 whole entry, looked up): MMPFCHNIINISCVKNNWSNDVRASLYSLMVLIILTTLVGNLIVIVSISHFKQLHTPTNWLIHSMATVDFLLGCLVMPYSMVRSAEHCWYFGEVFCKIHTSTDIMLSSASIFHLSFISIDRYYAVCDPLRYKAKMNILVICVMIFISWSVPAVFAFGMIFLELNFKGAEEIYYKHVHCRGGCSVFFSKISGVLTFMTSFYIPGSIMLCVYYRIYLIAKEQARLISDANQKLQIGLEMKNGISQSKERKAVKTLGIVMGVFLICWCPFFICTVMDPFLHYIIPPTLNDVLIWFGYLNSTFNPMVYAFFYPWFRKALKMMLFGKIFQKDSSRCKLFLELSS
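Test system: RD-HGA16 (CHO) cells co-expressing Gα16 and hTAAR1 | Doses: Single dose, 3 µM | Schedule: 17-24 h seeding, 75 min 37 °C dye, 30 min RT | Evaluation: % activation from peak over basal fluorescence ratio, DMSO-to-PEA scaled | Technique: Kinetic Fluo-8 calcium fluorescence | Benchmarks: Low control DMSO, high control PEA (EC100)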
TAAR1 antagonist: antagonists of human TAAR1; Q96RJ0; hit rate 1.5% among 360,000; inhibition, % at 3 µM; CHO RD-HGA16 TAAR1, Fluo-8 calcium fluorescence, antagonist; AID 624466;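 active means inhibition above a per-plate cutoff, the mean inhibition of test compounds on that plate plus 3 SD, cut at about 49% in these data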;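 further: 0% = DMSO plus EC80 beta-PEA response and 100% = DMSO alone without agonist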
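Test system – hTAAR1-expressing CHO RD-HGA16 cells, Gα16-coupled · Reagent – β-PEA at EC80 concentration, post-compound challenge · Compound dosing – 3 µM, single point · Timing – 140 s kinetic read after compound, 140 s after agonist · Detection – Fluo-8 intracellular calcium dye fluorescence, real-time kinetic reads · Control set – DMSO and EC80 PEA controls · Repeats – n of 1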
OX1R antag-2: OX1R (human) antagonism | O43613 | OX1R-expressing cells, FRET antagonist read-out | inhibition, % at 6.6 µM | hit rate 1.8% among 330,000 | AID 485270; in the data active means inhibition mostly above about 38%, no sharp cut-off; inactive means mostly below about 40%;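 further: 0% = agonist challenge alone and 100% = reference antagonist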
GPR7 antag cf: confirmation of human GPR7 antagonists; shares compounds with GPR7 antagonist; GPR7-expressing cells, calcium fluorescence antagonist mode; inhibition, % at 4.4 µM; hit rate 52% among 2,400; AID 1952; in the data active means inhibition above about 24%;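 further: stimulated with the GPR7 agonist NPW; 0% = agonist plus vehicle and 100% = vehicle alone without agonist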
MCHR1 antag: MCHR1 (human) antagonism in GPR7 counter-screen; shares compounds with GPR7 antagonist; MCHR1-expressing cells, fluorescence antagonist assay; inhibition, % at 4.4 µM; hit rate 62% among 2,400; in the data active means inhibition above about 22%;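 further: 0% = vehicle with agonist and 100% = vehicle without agonist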
Active calls of the source: *.

What do the screens show for `CN(C)CCCN(C(=O)CCc1ccccc1)c1nc2ccc(Br)cc2s1`?
CHO parental Ca: 1; GPR7 antagonist: 24*; OX1R antag-1: -17; TAAR1 agonist: 17; TAAR1 antagonist: 35; OX1R antag-2: 8; GPR7 antag cf: 68*; MCHR1 antag: 73*

Results for COc1ccc(N2CCN(C(=O)C3CCCN(S(=O)(=O)c4cccc5cccnc45)C3)CC2)cc1 (centres undefined) ?
CHO parental Ca: -5; GPR7 antagonist: -1; OX1R antag-1: -20; TAAR1 agonist: 1; TAAR1 antagonist: 13; OX1R antag-2: 5

What do the screens show for `COc1ccc(NC(=O)Nc2cccc([N+](=O)[O-])c2)cc1Cl`?
CHO parental Ca: 5; GPR7 antagonist: 35*; OX1R antag-1: 29; TAAR1 agonist: 13; TAAR1 antagonist: 27; OX1R antag-2: 74*; GPR7 antag cf: 38*; MCHR1 antag: 59*

What do the screens show for `COc1ccc2oc(C(=O)OCC(=O)N(C)Cc3ccccc3)c(C)c2c1`?
CHO parental Ca: -4; OX1R antag-1: -36; TAAR1 agonist: 5; TAAR1 antagonist: 7; OX1R antag-2: 16

What do the screens show for `CC(C)c1ccccc1NC(=O)Cn1c(-c2ccccc2Cl)nc2ccccc21`?
CHO parental Ca: 8; GPR7 antagonist: 23*; OX1R antag-1: -25; TAAR1 agonist: 1; TAAR1 antagonist: -2; OX1R antag-2: 19; GPR7 antag cf: 16; MCHR1 antag: 16

What do the screens show for `CN(C)c1cccc(C(=O)NCc2ccc3c(c2)OCO3)c1`?
CHO parental Ca: -21; GPR7 antagonist: 36*; OX1R antag-1: -11; TAAR1 agonist: -1; TAAR1 antagonist: 4; OX1R antag-2: 6; GPR7 antag cf: 2; MCHR1 antag: 16

Results for O=C(N/N=C/c1cccc2ccccc12)c1cc2ccccc2o1 ?
GPR7 antagonist: 9; TAAR1 agonist: 0; TAAR1 antagonist: 14

How did CCc1ccccc1NC(=O)CSc1nc2ccccc2nc1N1CCOCC1 do in these assays?
CHO parental Ca: -5; GPR7 antagonist: 26*; OX1R antag-1: -28; TAAR1 agonist: 2; TAAR1 antagonist: -19; OX1R antag-2: 7; GPR7 antag cf: 34*; MCHR1 antag: 31*

What do the screens show for `Nc1nc(N)nc(-c2ccccc2-c2nc(N)nc(N)n2)n1`?
CHO parental Ca: -10; GPR7 antagonist: 14; OX1R antag-1: -5; TAAR1 agonist: 1; TAAR1 antagonist: -2; OX1R antag-2: 9; GPR7 antag cf: -13; MCHR1 antag: -7

What do the screens show for `COCCN1CCCc2nc(-c3ccc(Br)cc3)ccc21`?
TAAR1 agonist: -1; TAAR1 antagonist: -17

Results for CCc1ccc(N2C(=O)CN(Cc3ccccc3)C2=S)cc1 ?
CHO parental Ca: 0; GPR7 antagonist: 39*; OX1R antag-1: -23; TAAR1 agonist: -1; TAAR1 antagonist: 10; OX1R antag-2: 7; GPR7 antag cf: 5; MCHR1 antag: -3

Results for NC(=O)C[C@@H]1NC(=O)c2cc([N+](=O)[O-])cc(F)c2NCCCC[C@@H](C(N)=O)NC(=O)[C@H](CO)NC1=O ?
GPR7 antagonist: 1; TAAR1 agonist: 10; TAAR1 antagonist: -9

Results for Cc1ccc(C2c3c(n[nH]c3C)C(=O)N2Cc2ccccc2)cc1 (centres undefined) ?
TAAR1 agonist: -3; TAAR1 antagonist: -23

Results for CCC(C(=O)Nc1cccc(C(F)(F)F)c1)c1ccccc1 (centres undefined) ?
CHO parental Ca: -4; GPR7 antagonist: 28*; OX1R antag-1: -3; TAAR1 agonist: 1; TAAR1 antagonist: 17; OX1R antag-2: 43; GPR7 antag cf: 8; MCHR1 antag: 47*

What do the screens show for `COc1ccc(C2CC2/C(=N/O)c2ccccn2)cc1` (centres undefined)?
CHO parental Ca: -14; GPR7 antagonist: 28*; OX1R antag-1: 7; TAAR1 agonist: -1; TAAR1 antagonist: 26; OX1R antag-2: 22; GPR7 antag cf: 26*; MCHR1 antag: 18

What do the screens show for `CCOc1ccc(Cl)cc1-c1cc(C(=O)NCc2cccc(C(F)(F)F)c2)[nH]n1`?
TAAR1 agonist: 0; TAAR1 antagonist: 19

What do the screens show for `O=C(NCCc1c[nH]c2ccccc12)c1ccc([N+](=O)[O-])cc1`?
CHO parental Ca: 2; GPR7 antagonist: 31*; OX1R antag-1: 17; TAAR1 agonist: 2; TAAR1 antagonist: 12; OX1R antag-2: 18; GPR7 antag cf: 30*; MCHR1 antag: 26*

How did O=C1c2cccc3c([N+](=O)[O-])ccc(c23)C(=O)N1c1ccc(Cl)cn1 do in these assays?
CHO parental Ca: 35*; GPR7 antagonist: 33*; OX1R antag-1: 45; TAAR1 agonist: 2; TAAR1 antagonist: 71*; OX1R antag-2: 51*; GPR7 antag cf: 100*; MCHR1 antag: 104*

What do the screens show for `Cc1onc(-c2ccccc2)c1C(=O)NNC(=S)NC(=O)c1ccc(Br)cc1`?
CHO parental Ca: -2; GPR7 antagonist: -8; OX1R antag-1: -12; TAAR1 agonist: 1; TAAR1 antagonist: -10; OX1R antag-2: 6

What do the screens show for `Cc1sc(NC(=O)c2ccco2)c(CN2CCN(c3ccccn3)CC2)c1C`?
CHO parental Ca: -30; GPR7 antagonist: 32*; OX1R antag-1: -24; OX1R antag-2: 12; GPR7 antag cf: 13; MCHR1 antag: 49*

How did CN(C)C(=O)CCc1ccc2c3c([nH]c2c1)[C@]1(C)[C@@H](C(=O)N2CCCCC2)C[C@H](CC(=O)NCC24CC5CC(CC(C5)C2)C4)C(=O)N1CC3 do in these assays?
CHO parental Ca: -21; OX1R antag-1: -28; TAAR1 agonist: 4; TAAR1 antagonist: -4; OX1R antag-2: 1

Results for O=[N+]([O-])c1nn(-c2ccc3c(c2)OCCO3)n(O)c1=Nc1ccc(Cl)cc1 ?
CHO parental Ca: -8; GPR7 antagonist: 28*; OX1R antag-1: -27; TAAR1 agonist: 4; TAAR1 antagonist: -7; OX1R antag-2: 8; GPR7 antag cf: 34*; MCHR1 antag: 21

Results for Cc1cc(Cl)ccc1NNC(=O)c1cccs1 ?
CHO parental Ca: -14; GPR7 antagonist: 23*; OX1R antag-1: -5; TAAR1 agonist: 1; TAAR1 antagonist: -19; OX1R antag-2: 1; GPR7 antag cf: 1; MCHR1 antag: 3

What do the screens show for `Cc1cc(NC(=O)Nc2ccc(Cl)cc2)no1`?
CHO parental Ca: 2; GPR7 antagonist: 0; OX1R antag-1: 8; TAAR1 agonist: 22; TAAR1 antagonist: 18; OX1R antag-2: 37

Results for C(=CCSc1ccccn1)CSc1ccccn1 ?
TAAR1 agonist: 2; TAAR1 antagonist: -12
